Test results from PMC12398596 (Nature Communications, 2025).

Columns and labels:
[1] = system: sAβ42; assay: Dynamic light scattering, sAβ42 with compounds; assay type: physicochemical; details: PBS; for shift of sAβ42 particle size to single range around 100 nm: sAβ42 + compound
[2] = target: T1, fAβ42 (Homo sapiens, UniProt P05067); assay: PICUP-Western blot of fAβ42, antibody 4G8; assay type: biochemical; details: fAβ42 20 μM, 37 °C, P2CSKn result at 0.5 eq. (10 μM)
[3] = system: fFITC-Aβ42; assay: LSCM re-assembly of fFITC-Aβ42 plaques; assay type: biochemical; details: fFITC-Aβ42 5.0 μM, compound 25 μM, PBS
[4] = system: Mrc1 mRNA in BV2 cells; assay: Mrc1 mRNA in BV2 cells, rt-qPCR; assay type: cell-based, mouse; details: for expression of Mrc1 mRNA, TLR agonists (in words): LPS 1.0 μg/mL, Pam3CSK4 1.0 μM, Pam2CSK4 1.0 μM, zymosan A 50 μg/mL
[5] = system: Msr1 mRNA in BV2 cells; assay: Msr1 mRNA in BV2 cells, rt-qPCR; assay type: cell-based, mouse; details: for expression of Msr1 mRNA, TLR agonists (in words): LPS 1.0 μg/mL, Pam2CSK4 1.0 μM, zymosan A 50 μg/mL, flagellin 200 nM
[6] = system: sAβ42; assay: Tyndall effect of sAβ42 with compounds; assay type: physicochemical; details: PBS; for Tyndall effect of sAβ42 on addition of compound: imaged immediately after mixing; for Tyndall effect of compound itself (self-aggregation): compound alone
[7] = system: Marco mRNA in BV2 cells; assay: Marco mRNA in BV2 cells, rt-qPCR; assay type: cell-based, mouse; details: for expression of Marco mRNA, TLR agonists (in words): LPS 1.0 μg/mL, Pam2CSK4 1.0 μM, flagellin 200 nM
[8] = system: BV2 cells; assay: Phagocytosis of fluorescent microsphere in BV2 cells, flow cytometry; assay type: cell-based, mouse; details: fAβ42 0.5 μM
[9] = target: T1, fAβ42; assay: Dynamic light scattering, fAβ42 with P2CSKn, time-dependent; assay type: physicochemical
[10] = system: BV2 cells; assay: RNA-seq of BV2 cells; assay type: cell-based, mouse
[11] = system: caspase-3; assay: Cleaved caspase-3 in BV2 cells, Western blot; assay type: cell-based, mouse; details: sAβ42, fAβ42 0.5 μM; hPAβ42 1.0 μM P2CSKn + 0.5 μM sAβ42; 12 h
[12] = target: T1, fAβ42; assay: ThT fluorescence kinetics of preformed fAβ42; assay type: biochemical; details: sAβ42 10 μM, 37 °C
[13] = system: primary microglia; assay: Phagocytosis of sFITC-Aβ42 in primary microglia, flow cytometry; assay type: cell-based, mouse
[14] = system: BV2 cells; assay: Degradation of FITC-Aβ42 forms in BV2 cells; assay type: cell-based, mouse; details: for degradation of intracellular FITC-Aβ42: 0.5 μM FITC-Aβ42 forms, 180 min then washed
[15] = system: TLR2, BV2 cells; assay: Phagocytosis of FITC-Aβ42 forms in TLR2-WT; assay type: cell-based, mouse; details: 0.5 μM, 30 min; for uptake in TLR2-knockdown BV2 cells: TLR2-siRNA; for uptake in BV2-NC cells: null-siRNA control
[16] = system: TLR2; assay: Cellular colocalization of FITC-Aβ42/RhoB-P2CSKn/TLR2, LSCM; assay type: cell-based, mouse; details: RhoB-P2CSKn 1.0 μM, sFITC-Aβ42 0.5 μM, 1 h
[17] = system: Aβ plaque; assay: Local hippocampus injection, Aβ plaque by Thioflavin S, APP/PS1 mice; assay type: in vivo, APP/PS1 transgenic mice; details: 9-month-old APP/PS1, hippocampus, 100 μM 300 nL, 5 d, mean ± SD
Outline: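 APP/PS1 mice (9 or 16 months) under pentobarbital (50 mg/kg) received stereotaxic injections of test compound (100 μM, 300 nL saline, with Alexa Fluor 594) into right dorsal hippocampus (AP −2.2, ML +1.5, DV −1.9 mm) and reference into left. Meloxicam 5.0 mg/kg s.c. given pre-surgery and every 12 h for 3 days. Perfusion-fixed at 5 or 10 days, DAPI-counterstained. INJ/ADJ ratios compared between hemispheres.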

[18] = system: BV2 cells; assay: Phagocytosis of sFITC-Aβ42 in BV2 cells, flow cytometry; assay type: cell-based, mouse; details: sFITC-Aβ42 0.5 μM, 2 eq., 180 min, mean ± SD, n = 3
[19] = system: BV2 cells; assay: Phagocytosis of fFITC-Aβ42 in BV2 cells, flow cytometry; assay type: cell-based, mouse; details: fFITC-Aβ42 0.5 μM, 8 eq., 180 min, mean ± SD, n = 3
[20] = system: MARCO; assay: MARCO protein in BV2 cells, Western blot; assay type: cell-based, mouse; details: P2CSKn or Pam2CSK4 1.0 μM, 12 h
[21] = system: MSR1; assay: MSR1 protein in BV2 cells, Western blot; assay type: cell-based, mouse; details: P2CSKn or Pam2CSK4 1.0 μM, 12 h
[22] = system: NLRP3; assay: NLRP3 protein in BV2 cells, Western blot; assay type: cell-based, mouse; details: 1.0 μM, 12 h
[23] = system: BV2 cells; assay: Treat & wash phagocytosis of fFITC-Aβ42 in BV2 cells; assay type: cell-based, mouse
[24] = system: BV2 cells; assay: Normal vs treat & wash phagocytosis of sFITC-Aβ42 in BV2 cells; assay type: cell-based, mouse; details: mean ± SD, n = 3
[25] = system: Aβ plaque; assay: Local cortex injection, Aβ plaque by Thioflavin S, APP/PS1 mice; assay type: in vivo, APP/PS1 transgenic mice; details: 13-month-old APP/PS1, cortex, 100 μM 300 nL, 5 d, mean ± SD
Outline: (§1)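 13-month APP/PS1 mice (C57BL/6 background) under sodium pentobarbital (50 mg/kg) received a unilateral stereotaxic cortical injection (AP +1.0, ML ±1.0, DV −1.0) of compound or reference (100 μM, 300 nL saline, with Hoechst 33342) at 50 nL/min. Perfusion-fixed (PBS, 4% PFA) at 2 or 5 days and sections immunostained. Ratio = signal at injection zone (>80% max dye) over adjacent zone (>200 μm away, <10% dye); 50 μm around needle track excluded.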

[26] = system: Aβ plaque; assay: Local cortex injection, Aβ by antibody OC, APP/PS1 mice; assay type: in vivo, APP/PS1 transgenic mice; details: 13-month-old APP/PS1, cortex, 100 μM 300 nL, 5 d, mean ± SD
Outline: as §1

[27] = system: Iba1; assay: Local cortex injection, Iba1, APP/PS1 mice; assay type: in vivo, APP/PS1 transgenic mice; details: 13-month-old APP/PS1, cortex, 100 μM 300 nL, 5 d, mean ± SD
Outline: as §1

[28] = system: BV2 cells; assay: Colocalization of P2CSKn-pretreated sFITC-Aβ42 with LysoTracker Red in BV2 cells; assay type: cell-based, mouse; details: chloroquine 10 μM, 1 h pretreatment
[29] = equimolar P2CSKn + fAβ42 (20 μM), whole sample, initial
[30] = fAβ42 only 20 μM, whole sample, 18.5 h
[31] = fAβ42 only 20 μM, whole sample, initial
[32] = fAβ42 only, supernatant, 18.5 h
[33] = 1.0 μM, 12 h, in the absence or presence of Aβ42 species

KLVFFn was tested, and the “shift of sAβ42 particle size to single range around 100 nm” value [1] was “did not occur”, the “oligomer alteration in fAβ42” value [2] was “not observed” and the “co-location with / reshaping of FITC-Aβ42 plaque” value [3] was “did not occur”.

With Zymosan A the “expression of Mrc1 mRNA, TLR agonists (in words)” value [4] was “significantly attenuated” and the “expression of Msr1 mRNA, TLR agonists (in words)” value [5] was “substantially upregulated”.

For Pam2KTK4-ahx-KLVFF-nal [P2KTKn], the “Tyndall effect of sAβ42 on addition of compound” value (“Tyndall effect of sAβ42” for short) [6] was “didn’t facilitate that of sAβ42” and the “Tyndall effect of compound itself (self-aggregation)” value [6] was “significant Tyndall effect”.

With Pam3CSK4-ahx-KLVFF-nal [P3CSKn] the “Tyndall effect of sAβ42” value [6] was “didn’t facilitate that of sAβ42” and the “Tyndall effect of compound itself (self-aggregation)” value [6] was “significant Tyndall effect”.

In the case of fAβ42: pre-formed fibrillar Aβ42, the “expression of Mrc1 mRNA (in words)” value ([4]; fAβ42 0.5 μM, after 30 min) is reported as “significantly suppressed”, the “expression of Msr1 mRNA (in words)” value ([5]; fAβ42 0.5 μM, after 30 min) is reported as “significantly suppressed” and the “expression of Marco mRNA (in words)” value ([7]; fAβ42 0.5 μM, after 60 min) is reported as “significantly suppressed”. For the same molecule, the “uptake of fluorescent microsphere (in words)” value [8] was “time-dependently decreased”, the “hydrodynamic diameter, bimodal range” value ([9]; equimolar P2CSKn + fAβ42 (20 μM), whole sample, 0.5 h) was 40–900 nm and the “hydrodynamic diameter, population 2” value [9, 29] was roughly 700 nm. The “hydrodynamic diameter, population 3” value [9, 29] was roughly 9000 nm, the “hydrodynamic diameter, population 1” value [9, 30] was “around 16 nm” and the “hydrodynamic diameter, population 2” value [9, 30] was roughly 136 nm. For the same molecule, the “hydrodynamic diameter, population 3 (dominant)” value [9, 30] was roughly 6000 nm, the “hydrodynamic diameter, population 1” value [9, 31] was “about 40 nm” and the “hydrodynamic diameter, population 2” value [9, 31] was roughly 700 nm. For the same molecule, the “hydrodynamic diameter, population 3” value [9, 31] was roughly 6000 nm, the “hydrodynamic diameter, species 1” value [9, 32] was “around 107 nm” and the “hydrodynamic diameter, species 2” value [9, 32] was roughly 717 nm. The “hydrodynamic diameter, monomodal range” value ([9]; fAβ42 only, supernatant, until 4.5 h) was 40–85 nm, the “phagosome-related genes, RNA-seq” value ([10]; fAβ42 0.5 μM, BV2, 12 h) was “significantly donwregulated” and the “–log2(FC) of Msr1, Marco and Mrc1” value ([10]; fAβ42 0.5 μM, BV2, 12 h) was greater than 1. The “Tlr2, Tlr4 or Tlr5 expression” value ([10]; fAβ42 treatment, RNA-seq) was “not significantly affected” and the “apoptosis of BV2 cells, cleaved caspase-3” value [11] was “significant apoptosis”.

For Pam3CSK4, the “expression of Mrc1 mRNA, TLR agonists (in words)” value [4] was “significantly attenuated”.

With Flagellin the “expression of Msr1 mRNA, TLR agonists (in words)” value [5] was “failed to upregulate” and the “expression of Marco mRNA, TLR agonists (in words)” value [7] was “failed to upregulate”.

In the case of sAβ42: soluble Aβ42, the “hydrodynamic diameter, peak 1” value ([1]; sAβ42 alone) is reported as “around 3 nm”, the “hydrodynamic diameter, peak 2” value ([1]; sAβ42 alone) is reported as roughly 12 nm and the “lag time of β-sheet formation” value [12] is reported as 6.5 h. For the same molecule, the “apoptosis of BV2 cells, cleaved caspase-3” value [11] was “significant apoptosis”.

sFITC-Aβ42: soluble FITC-labeled Aβ42 was tested, and the “cell population with engulfed sFITC-Aβ42” value ([13]; sFITC-Aβ42 0.5 μM alone, within about 360 min) was ~ 40%, the “intracellular accumulation of FITC-Aβ42” value ([13]; sFITC-Aβ42 0.5 μM ± P2CSKn 1.0 μM) was “extremely low” and the “degradation of intracellular FITC-Aβ42” value [14] was “efficiently degraded”. The “uptake in TLR2-knockdown BV2 cells” value [15] was 12.6%, the “uptake in BV2-NC cells” value [15] was ~ 27.3% and the “co-localization of TLR2 with RhoB-P2CSKn and FITC-Aβ42” value [16] was “rarely observed”.

For Pam-KCKSKVFLKFK-ahx-nal [RP], the “INJ/ADJ TS” value [17] was 1.12 ± 1.04.

For Pam2CSK4, the “expression of Mrc1 mRNA, TLR agonists (in words)” value [4] was “significantly attenuated”, the “mRNA of Msr1 (in words)” value [5, 33] was “upregulated” and the “expression of Msr1 mRNA, TLR agonists (in words)” value [5] was “substantially upregulated”. For the same molecule, the “mRNA of Marco (in words)” value [7, 33] was “upregulated”, the “expression of Marco mRNA, TLR agonists (in words)” value [7] was “upregulated” and the “Tyndall effect of sAβ42” value [6] was “much less activity than P2CSKn”. For the same molecule, the “shift of sAβ42 particle size to single range around 100 nm” value [1] was “did not occur”, the “oligomer alteration in fAβ42” value [2] was “not observed” and the “co-location with / reshaping of FITC-Aβ42 plaque” value [3] was “did not occur”. For the same molecule, the MFI180 [18] was 18911 ± 310, the MFI180 [19] was 24286 ± 520 and the “count180 (cells internalized FITC-Aβ42)” value [19] was 89.2 ± 0.3%. For the same molecule, the “protein level of MARCO (in words)” value [20] was “significant increase”, the “protein level of MSR1 (in words)” value [21] was “significant increase” and the “protein level of NLRP3 (in words)” value [22] was “increased”. The “phagocytosis of fFITC-Aβ42, treat & wash” value ([23]; 1.0 μM 6 h, washed, fFITC-Aβ42 0.5 μM 12 h, mean ± SD, n = 3) was 43.8 ± 4.1%, the “increase in phagocytosis of fFITC-Aβ42, treat & wash” value ([23]; versus untreated fFITC-Aβ42) was “about 26%” and the “phagocytosis of sFITC-Aβ42, treat & wash group” value ([24]; compound 1.0 μM 6 h, washed, sFITC-Aβ42 0.5 μM 12 h) was 24.0 ± 2.3%. For the same molecule, the “phagocytosis of sFITC-Aβ42, normal group” value ([24]; sFITC-Aβ42 0.5 μM pretreated with compound 1.0 μM 30 min, 12 h) was 49.3 ± 4.1%, the “INJ/ADJ TS” value [25] was 0.85 ± 0.11 and the “INJ/ADJ OC” value [26] was 1.05 ± 0.28. For the same molecule, the “INJ/ADJ Iba1” value [27] was 5.79 ± 1.71.

In the case of `CCN(CC)CCCC(C)Nc1ccnc2cc(Cl)ccc12` (stereo not shown) [chloroquine], the “lysosome amount and level of phagocytosis of hybrid aggregates” value [28] is reported as “significantly reduced” and the “degradation of intracellular FITC-Aβ42, effect of inhibitor” value ([14]; chloroquine pretreatment 10 μM, 1 h) is reported as “almost completely abolished”.

“fFITC-Aβ42: pre-formed fibrillar FITC-Aβ42” was tested, and the “degradation of intracellular FITC-Aβ42” value [14] was “efficiently degraded”, the “uptake in TLR2-knockdown BV2 cells” value [15] was 12.8% and the “uptake in BV2-NC cells” value [15] was ~ 39.2%.
